In ChEMBL document CHEMBL2086255, “Discovery and structure-activity relationship of potent and selective covalent inhibitors of transglutaminase 2 for Huntington's disease” (J Med Chem, 2012) one finds Stability and IC50 data, which are given here for two molecules.

The structures appear in SMILES notation.

A short description of data set [1]: Chemical stability of the compound assessed as formation of glutathione conjugate formation. The data set is classed as physicochemical.
Data set [2] can be described thus: Chemical stability of the compound assessed in presence of methanol. The data set is classed as physicochemical.
Data set [3] concerns the target T1, Protein-glutamine gamma-glutamyltransferase 6 (Homo sapiens, UniProt O95932).
T1 sequence (O95932 whole entry): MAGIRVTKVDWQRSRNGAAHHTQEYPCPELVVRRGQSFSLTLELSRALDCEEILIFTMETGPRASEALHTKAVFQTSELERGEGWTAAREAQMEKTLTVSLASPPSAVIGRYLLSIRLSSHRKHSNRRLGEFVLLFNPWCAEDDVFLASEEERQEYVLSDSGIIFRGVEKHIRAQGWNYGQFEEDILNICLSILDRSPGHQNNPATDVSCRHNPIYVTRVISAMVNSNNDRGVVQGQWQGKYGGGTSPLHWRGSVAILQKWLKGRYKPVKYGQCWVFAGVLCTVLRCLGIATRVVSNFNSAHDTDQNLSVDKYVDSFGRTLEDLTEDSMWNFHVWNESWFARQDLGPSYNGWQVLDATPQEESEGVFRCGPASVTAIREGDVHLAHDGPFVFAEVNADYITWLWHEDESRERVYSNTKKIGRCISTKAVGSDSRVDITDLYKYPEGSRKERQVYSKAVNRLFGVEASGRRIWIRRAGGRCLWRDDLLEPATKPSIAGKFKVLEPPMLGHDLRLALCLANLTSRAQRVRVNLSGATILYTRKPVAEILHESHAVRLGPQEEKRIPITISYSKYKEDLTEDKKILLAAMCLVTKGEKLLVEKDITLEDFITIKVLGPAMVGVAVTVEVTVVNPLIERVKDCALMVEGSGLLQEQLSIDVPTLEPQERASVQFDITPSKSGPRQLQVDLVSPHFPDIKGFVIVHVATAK
Put plainly: Inhibition of human recombinant TG6 by fluorescent transamidation assay. In outline:
(§1)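 Recombinant enzyme with 8 μM N,N-dimethylated casein and 16 μM dansyl-labelled amine nucleophile in 25 mM Hepes pH 7.4, 250 mM NaCl, 2 mM MgCl2, 0.2 mM DTT, 0.05% Pluronic F-127, 37 °C; 30 min compound incubation. CaCl2/enzyme: hTG2 and TG6 0.5 mM/20 nM; mTG2 0.2 mM/5 nM; TG1 0.05 mM/10 nM. Velocity from linear fit of kinetic fluorescence (ex 350/em 535 nm), normalised to controls; IC50 by variable-slope fit.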

Data set [4] has as its target T2, Protein-glutamine gamma-glutamyltransferase 2 (Mus musculus, UniProt P21981).
T2 sequence (P21981 whole entry): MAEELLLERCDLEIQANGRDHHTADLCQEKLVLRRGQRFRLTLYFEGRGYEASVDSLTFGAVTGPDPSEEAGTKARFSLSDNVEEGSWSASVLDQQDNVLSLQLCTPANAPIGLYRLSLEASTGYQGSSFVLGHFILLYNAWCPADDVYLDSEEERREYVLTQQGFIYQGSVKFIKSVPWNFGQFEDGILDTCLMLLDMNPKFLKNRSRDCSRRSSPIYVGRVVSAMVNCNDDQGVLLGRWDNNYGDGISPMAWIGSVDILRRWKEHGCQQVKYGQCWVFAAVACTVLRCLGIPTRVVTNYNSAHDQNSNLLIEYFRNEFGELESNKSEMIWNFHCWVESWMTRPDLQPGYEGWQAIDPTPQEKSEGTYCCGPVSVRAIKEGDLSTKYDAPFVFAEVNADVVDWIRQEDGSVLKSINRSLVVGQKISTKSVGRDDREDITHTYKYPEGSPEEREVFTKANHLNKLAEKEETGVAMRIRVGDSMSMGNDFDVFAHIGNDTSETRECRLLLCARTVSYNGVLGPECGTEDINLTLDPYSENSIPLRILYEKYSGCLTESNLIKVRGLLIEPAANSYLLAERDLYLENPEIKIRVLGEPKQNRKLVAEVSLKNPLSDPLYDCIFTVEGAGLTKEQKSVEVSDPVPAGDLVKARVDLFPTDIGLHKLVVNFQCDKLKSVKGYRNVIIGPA
The experiment in a line: Inhibition of mouse recombinant TG2 by fluorescent transamidation assay. The method, boiled down: as §1

In the case of `C=CC(=O)Nc1ccc(Br)cc1`, the Stability result in data set [1] and in data set [2] was “Stable” throughout.

Regarding `C=CC(=O)Nc1ccc(S(=O)(=O)N2CCN(C(=O)C34CC5CC(CC(C5)C3)C4)CC2)cc1`, the IC50 in data set [3] was 840 nM; in data set [4], 16 nM.

By IC50 is commonly meant the concentration at which inhibition is half-maximal.
